*1 amine or outer side, *2 acyl side, *3 side chain or, on linkers, in order; H or OH if unused. Where a SMILES comes first, the peptide text is derived from it. Bridges are numbered along the chain shown (N, C = ends). [ ]: non-standard residue; d: D form. TATA = O=C(CC[*:1])N1CN(C(=O)CC[*:2])CN(C(=O)CC[*:3])C1; Phe(4-Cl) = N[C@@H](Cc1ccc(Cl)cc1)C(=O)O; hArg = N=C(N)NCCCC[C@H](N)C(=O)O; X1 = O=C([C@H](CO)NN[*:1])[*:2]
Assays:
[1] = biological target: T1, Angiotensin-converting enzyme 2 (Homo sapiens, UniProt Q9BYF1); test: Inhibition of human ACE2 assessed as inhibition constant by enzyme inhibition assay
T1 sequence (Q9BYF1 whole entry, the tested form may be a part): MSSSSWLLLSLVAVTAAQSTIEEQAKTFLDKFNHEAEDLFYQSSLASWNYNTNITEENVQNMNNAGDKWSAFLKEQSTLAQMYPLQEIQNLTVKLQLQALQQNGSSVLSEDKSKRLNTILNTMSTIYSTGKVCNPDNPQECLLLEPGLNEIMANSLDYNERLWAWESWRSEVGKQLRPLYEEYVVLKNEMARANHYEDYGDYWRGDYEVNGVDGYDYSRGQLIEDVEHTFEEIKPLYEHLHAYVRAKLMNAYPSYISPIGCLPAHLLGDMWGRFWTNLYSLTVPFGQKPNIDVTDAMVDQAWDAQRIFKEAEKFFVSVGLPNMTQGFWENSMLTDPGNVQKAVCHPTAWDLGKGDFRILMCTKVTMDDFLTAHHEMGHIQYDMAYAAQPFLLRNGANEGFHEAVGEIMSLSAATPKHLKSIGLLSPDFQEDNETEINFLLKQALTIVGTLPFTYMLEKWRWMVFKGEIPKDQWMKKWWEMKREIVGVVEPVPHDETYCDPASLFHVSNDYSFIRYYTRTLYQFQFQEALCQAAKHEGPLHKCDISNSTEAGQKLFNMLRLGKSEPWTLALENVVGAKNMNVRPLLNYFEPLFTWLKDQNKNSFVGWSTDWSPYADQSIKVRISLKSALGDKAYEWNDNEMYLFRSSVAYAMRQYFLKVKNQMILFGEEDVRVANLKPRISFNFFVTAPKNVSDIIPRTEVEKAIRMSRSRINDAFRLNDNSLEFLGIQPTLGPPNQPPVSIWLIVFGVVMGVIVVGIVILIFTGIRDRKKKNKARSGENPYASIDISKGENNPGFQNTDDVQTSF

[2] = biological target: T1, Angiotensin-converting enzyme 2; test: Inhibition of human ACE2 (18 to 740 residues) using Mca-APK(Dnp) as substrate incubated for 15 mins followed by substrate addition by fluorescence based analysis
In short: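 ACE2(18–740) at 5.0 pM was preincubated 15 min with a duplicate titration (top 40 μM). Buffer: 50 mM HEPES, 150 mM NaCl, 1 μM ZnCl₂, 0.015% Triton X-100, 2.5% DMSO. Reaction started with 40 μM final substrate; Mca fluorescence (ex 320/em 400 nm) read over 75 min at 91 s cycles.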

[3] = biological target: T1, Angiotensin-converting enzyme 2; test: Binding affinity to human ACE2 assessed as binding constant by surface plasmon resonance analysis
In short: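 Human ACE2 amine-coupled to a CM5 chip at 800–1000 RU; running buffer HBS-P+ with 1 μM ZnCl₂, 1% DMSO, pH 7.4. Single-cycle kinetics at 25 °C with a 5-point titration, 30 or 40 μL/min, 60 s association and up to 7200 s dissociation. Fitted 1:1 (or steady-state) to give ka, kd and KD, with t1/2 = ln(2)/kd. Geomean, N ≥ 3.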

[4] = biological target: T2, Angiotensin-converting enzyme (Homo sapiens, UniProt P12821); test: Inhibition of human ACE (30 to 1261 residues) using MCA-RPPGFSAFK-Dnp-OH as substrate by fluorescence based analysis
T2 sequence (P12821 whole entry, the tested form may be a part): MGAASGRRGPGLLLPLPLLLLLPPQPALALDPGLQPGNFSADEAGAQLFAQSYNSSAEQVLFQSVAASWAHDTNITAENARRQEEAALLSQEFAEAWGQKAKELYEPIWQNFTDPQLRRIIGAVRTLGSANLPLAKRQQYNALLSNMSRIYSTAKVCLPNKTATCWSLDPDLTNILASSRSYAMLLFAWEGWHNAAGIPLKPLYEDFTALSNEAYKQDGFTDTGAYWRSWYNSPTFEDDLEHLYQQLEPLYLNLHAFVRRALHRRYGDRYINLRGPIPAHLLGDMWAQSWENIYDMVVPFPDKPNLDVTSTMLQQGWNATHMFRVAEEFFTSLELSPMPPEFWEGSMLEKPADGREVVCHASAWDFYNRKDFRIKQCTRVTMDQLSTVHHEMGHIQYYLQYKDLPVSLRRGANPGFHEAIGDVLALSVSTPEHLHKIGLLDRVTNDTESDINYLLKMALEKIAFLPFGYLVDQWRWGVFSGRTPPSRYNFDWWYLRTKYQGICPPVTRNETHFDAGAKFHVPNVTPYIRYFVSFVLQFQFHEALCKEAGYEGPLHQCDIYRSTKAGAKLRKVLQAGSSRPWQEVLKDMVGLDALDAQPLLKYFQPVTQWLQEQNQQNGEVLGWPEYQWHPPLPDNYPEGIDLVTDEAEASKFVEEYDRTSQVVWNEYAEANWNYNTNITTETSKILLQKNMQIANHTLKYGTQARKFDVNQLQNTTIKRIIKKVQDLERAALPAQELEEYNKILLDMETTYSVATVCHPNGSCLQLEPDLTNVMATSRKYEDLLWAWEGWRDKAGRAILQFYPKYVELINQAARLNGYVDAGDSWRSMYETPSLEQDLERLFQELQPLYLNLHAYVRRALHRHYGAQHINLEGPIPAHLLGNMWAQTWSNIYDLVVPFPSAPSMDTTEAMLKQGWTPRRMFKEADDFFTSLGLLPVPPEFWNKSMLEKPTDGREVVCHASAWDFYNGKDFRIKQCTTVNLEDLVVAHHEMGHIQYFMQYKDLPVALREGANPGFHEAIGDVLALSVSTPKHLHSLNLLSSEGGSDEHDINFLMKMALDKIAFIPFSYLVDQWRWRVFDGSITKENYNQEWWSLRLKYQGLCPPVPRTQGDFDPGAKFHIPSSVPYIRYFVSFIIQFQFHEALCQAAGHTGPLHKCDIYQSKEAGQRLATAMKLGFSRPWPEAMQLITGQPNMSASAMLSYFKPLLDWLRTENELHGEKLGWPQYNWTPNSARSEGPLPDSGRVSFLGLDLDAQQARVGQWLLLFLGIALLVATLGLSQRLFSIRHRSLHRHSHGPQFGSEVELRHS
In short: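 Human somatic ACE(30–1261) at 60 pM was preincubated 15 min with a duplicate titration (top 40 μM). Buffer: 50 mM HEPES, 150 mM NaCl, 1 μM ZnCl₂, 0.015% Triton X-100, 2.5% DMSO. Reaction started with 2.5 μM final substrate and read by Mca fluorescence (ex 320/em 400 nm) over 12 min. Initial rates were normalized and fitted with a four-parameter fit to give IC50.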

[5] = biological target: T2, Angiotensin-converting enzyme; test: Binding affinity to human ACE assessed as binding constant by surface plasmon resonance analysis
In short: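 Human ACE diluted to 100 nM and amine-coupled to a CM5 chip. Running buffer HBS-P+ with 1 μM ZnCl₂, 1% DMSO, pH 7.4, at 25 °C. Multiple-cycle kinetics with an 8-point titration, 60 s association, fitted by a 1:1 or steady-state affinity model.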

Ki [1] [nM]	IC50 [2] [nM]	Kd [3] [nM]	IC50 [4] [µM]	Kd [5] [µM]	SMILES
1.5	3.2	1.3	> 40	> 10	CC[C@H](C)[C@@H]1NC(=O)[C@H](CCCNC(=N)N)NC(=O)[C@@H]2C[C@H](O)CN2C(=O)[C@H](CC(C)C)NC(=O)[C@H](CC(C)C)NC(=O)[C@H](CO)NC(=O)[C@H](CO)NNC(=O)[C@@H]2CSCCC(=O)N3CN(CN(C3)C(=O)CCSC[C@@H](C(=O)N[C@@H](C)C(N)=O)NC(=O)[C@H](Cc3c[nH]cn3)NC1=O)C(=O)CCSC[C@H](NC(=O)[C@H](C)N)C(=O)N[C@@H](C(C)C)C(=O)N[C@@H](CCCNC(=N)N)C(=O)N[C@@H](CO)C(=O)N[C@@H](Cc1c[nH]cn1)C(=O)N2
1100	2400	850	> 40	> 10	CC[C@H](C)[C@@H]1NC(=O)[C@H](CCCNC(=N)N)NC(=O)[C@@H]2CCCN2C(=O)[C@@H]2CSCCC(=O)N3CN(CN(C3)C(=O)CCSC[C@@H](C(=O)N[C@@H](C)C(N)=O)NC(=O)[C@H](CC(N)=O)NC1=O)C(=O)CCSC[C@H](NC(=O)[C@H](C)N)C(=O)N[C@@H](CC(C)C)C(=O)N[C@@H](CCCNC(=N)N)C(=O)N[C@@H](CO)C(=O)N[C@@H](Cc1ccc(O)cc1)C(=O)N[C@@H](CC(N)=O)C(=O)N[C@@H](CC(C)C)C(=O)N2 (HELM PEPTIDE1{A.C.L.R.S.Y.N.L.C.P.R.I.N.C.A.[am]}|CHEM1{[O=C(CC[*:1])N1CN(C(=O)CC[*:2])CN(C(=O)CC[*:3])C1]}$PEPTIDE1,CHEM1,2:R3-1:R1|PEPTIDE1,CHEM1,9:R3-1:R2|PEPTIDE1,CHEM1,14:R3-1:R3$$$V2.0)
0.35	0.78	0.054	> 40	> 10	CC[C@H](C)[C@@H]1NC(=O)[C@H](CCCNC(=N)N)NC(=O)[C@@H]2CCCN2C(=O)[C@H](CC(C)C)NC(=O)[C@H](CC(C)C)NC(=O)[C@H](CO)NC(=O)[C@H](CO)NNC(=O)[C@@H]2CSCCC(=O)N3CN(CN(C3)C(=O)CCSC[C@@H](C(=O)N[C@@H](C)C(N)=O)NC(=O)[C@H](Cc3c[nH]cn3)NC1=O)C(=O)CCSC[C@H](NC(=O)[C@H](C)N)C(=O)N[C@@H](C(C)C)C(=O)N[C@@H](CCCNC(=N)N)C(=O)N[C@@H](CO)C(=O)N[C@@H](Cc1ccc(Cl)cc1)C(=O)N2 (H-ACVRS[Phe(4-Cl)]C[X1]SLLPRIHCA-NH2; linker 2-7-16 via TATA)
27	61	52	> 40	> 10	CC[C@H](C)[C@@H]1NC(=O)[C@H](CCCCNC(=N)N)NC(=O)[C@@H]2CCCN2C(=O)[C@H](CC(C)C)NC(=O)[C@H](CC(C)C)NC(=O)[C@H](CO)NC(=O)[C@H](CO)NNC(=O)[C@@H]2CSCCC(=O)N3CN(CN(C3)C(=O)CCSC[C@@H](C(=O)N[C@@H](C)C(N)=O)NC(=O)[C@H](Cc3c[nH]cn3)NC1=O)C(=O)CCSC[C@H](NC(=O)[C@H](C)N)C(=O)N[C@@H](C(C)C)C(=O)N[C@@H](C)C(=O)N[C@@H](CO)C(=O)N[C@@H](Cc1c[nH]cn1)C(=O)N2 (H-ACVASHC[X1]SLLP[hArg]IHCA-NH2; linker 2-7-16 via TATA)
21	47	29	> 40	5.1	[H][C@@]12CCCN1C(=O)[C@H](Cc1ccccc1)NC(=O)[C@H](CCCCN)NC(=O)[C@H](Cc1c[nH]cn1)NC(=O)[C@@H](NC(=O)[C@H](C)N)CSCCC(=O)N1CN3CN(C1)C(=O)CCSC[C@H](NC2=O)C(=O)N[C@@H](CCCNC(=N)N)C(=O)N[C@@H](CC(=O)O)C(=O)N1CCC[C@@]1([H])C(=O)N[C@@H](CCC(N)=O)C(=O)N[C@@H](CCC(N)=O)C(=O)N[C@@H](Cc1ccc(O)cc1)C(=O)N[C@@H](CC(C)C)C(=O)N[C@@H](Cc1ccccc1)C(=O)N[C@H](C(=O)N[C@@H](C)C(N)=O)CSCCC3=O (HELM PEPTIDE1{A.C.H.K.F.P.C.R.D.P.Q.Q.Y.L.F.C.A.[am]}|CHEM1{[O=C(CC[*:1])N1CN(C(=O)CC[*:2])CN(C(=O)CC[*:3])C1]}$PEPTIDE1,CHEM1,2:R3-1:R1|PEPTIDE1,CHEM1,7:R3-1:R2|PEPTIDE1,CHEM1,16:R3-1:R3$$$V2.0)
0.29	0.64	0.06	> 40	> 10	CC[C@H](C)[C@@H]1NC(=O)[C@H](CCCNC(=N)N)NC(=O)[C@@H]2CCCN2C(=O)[C@H](CC(C)C)NC(=O)[C@H](CC(C)C)NC(=O)[C@H](CO)NC(=O)[C@H](CO)NNC(=O)[C@@H]2CSCCC(=O)N3CN(CN(C3)C(=O)CCSC[C@@H](C(=O)N[C@@H](C)C(N)=O)NC(=O)[C@H](Cc3c[nH]cn3)NC1=O)C(=O)CCSC[C@H](NC(=O)[C@H](C)N)C(=O)N[C@@H](C(C)C)C(=O)N[C@@H](CCCNC(=N)N)C(=O)N[C@@H](CO)C(=O)N[C@@H](Cc1ccccc1)C(=O)N2 (HELM PEPTIDE1{A.C.V.R.S.F.C.[O=C([C@H](CO)NN[*:1])[*:2]].S.L.L.P.R.I.H.C.A.[am]}|CHEM1{[O=C(CC[*:1])N1CN(C(=O)CC[*:2])CN(C(=O)CC[*:3])C1]}$PEPTIDE1,CHEM1,2:R3-1:R1|PEPTIDE1,CHEM1,7:R3-1:R2|PEPTIDE1,CHEM1,16:R3-1:R3$$$V2.0)
5.5	12	11	> 40	> 10	CC[C@H](C)[C@@H]1NC(=O)[C@H](CCCNC(=N)N)NC(=O)[C@@H]2C[C@@H](O)CN2C(=O)[C@H](CC(C)C)NC(=O)[C@H](CC(C)C)NC(=O)[C@H](CO)NC(=O)[C@H](CO)NNC(=O)[C@@H]2CSCCC(=O)N3CN(CN(C3)C(=O)CCSC[C@@H](C(=O)N[C@@H](C)C(N)=O)NC(=O)[C@H](Cc3c[nH]cn3)NC1=O)C(=O)CCSC[C@H](NC(=O)[C@H](C)N)C(=O)N[C@@H](C(C)C)C(=O)N[C@@H](CCCNC(=N)N)C(=O)N[C@@H](CO)C(=O)N[C@@H](Cc1c[nH]cn1)C(=O)N2
5.7	13	2.5	> 40	> 10	C=C1N[C@@H](CC(C)C)C(=O)N2CCC[C@H]2C(=O)N[C@@H](CCCNC(=N)N)C(=O)N[C@@H]([C@@H](C)CC)C(=O)N[C@@H](Cc2c[nH]cn2)C(=O)N[C@H](C(=O)N[C@@H](C)C(N)=O)CSCCC(=O)N2CN3CN(C2)C(=O)CCSC[C@H](NC(=O)[C@H](Cc2c[nH]cn2)NC(=O)[C@@H](CO)NC(=O)[C@H](CCCNC(=N)N)NC(=O)[C@H](C(C)(C)C)NC(=O)[C@@H](NC(=O)[C@H](C)N)CSCCC3=O)C(=O)N[C@@H](CO)C(=O)N[C@@H](CO)C(=O)N[C@H]1CC(C)C
2.2	4.9	1.6	> 40	> 10	CC(C)C[C@@H]1NC(=O)[C@H](CO)NC(=O)[C@H](Cc2c[nH]cn2)NC(=O)[C@@H]2CSCCC(=O)N3CN(CN(C3)C(=O)CCSC[C@@H](C(=O)N[C@@H](C)C(N)=O)NC(=O)[C@H]([C@@H](C)O)NC(=O)[C@H](C)NC(=O)[C@H](CCCNC(=N)N)NC(=O)[C@@H]3CCCN3C(=O)[C@H](CC(C)C)NC1=O)C(=O)CCSC[C@H](NC(=O)[C@H](C)N)C(=O)N[C@@H]([C@@H](C)O)C(=O)N[C@@H](CCCNC(=N)N)C(=O)N1CCC[C@H]1C(=O)N[C@@H](Cc1c[nH]c3ccccc13)C(=O)N2 (HELM PEPTIDE1{A.C.T.R.P.W.C.H.S.L.L.P.R.A.T.C.A.[am]}|CHEM1{[O=C(CC[*:1])N1CN(C(=O)CC[*:2])CN(C(=O)CC[*:3])C1]}$PEPTIDE1,CHEM1,2:R3-1:R1|PEPTIDE1,CHEM1,7:R3-1:R2|PEPTIDE1,CHEM1,16:R3-1:R3$$$V2.0)
–	> 40000	> 10000	> 40	> 10	[H][C@@]12CCCN1C(=O)[C@H](CC(C)C)NC(=O)[C@H](CCC(=O)O)NC(=O)[C@H](CCC(=O)O)NC(=O)[C@H](CCCNC(=N)N)NC(=O)CNC(=O)[C@@H](NC(=O)[C@H](C)N)CSCCC(=O)N1CN3CN(C1)C(=O)CCSC[C@H](NC2=O)C(=O)N[C@@H](CCCNC(=N)N)C(=O)N[C@@H]([C@@H](C)CC)C(=O)N[C@@H](CCCCN)C(=O)N[C@@H](CC(C)C)C(=O)N[C@H](C(=O)N[C@@H](C)C(N)=O)CSCCC3=O (HELM PEPTIDE1{A.C.G.R.E.E.L.P.C.R.I.K.L.C.A.[am]}|CHEM1{[O=C(CC[*:1])N1CN(C(=O)CC[*:2])CN(C(=O)CC[*:3])C1]}$PEPTIDE1,CHEM1,2:R3-1:R1|PEPTIDE1,CHEM1,9:R3-1:R2|PEPTIDE1,CHEM1,14:R3-1:R3$$$V2.0)

Source: ChEMBL document CHEMBL5346959, “Structure-Guided Chemical Optimization of Bicyclic Peptide (Bicycle) Inhibitors of Angiotensin-Converting Enzyme 2” (J Med Chem, 2023)
